From article PMC4791037 (Environmental science & technology, 2015)

Key:
[1] = test system: Chinese hamster ovary (CHO) cell line AS52, clone 11-4-8; assay: CHO cell chronic cytotoxicity assay; assay type: cell-based; settings: mean bootstrap value, calculated as (LC50)^−1(10^3); CHO cells, 72 h
[2] = test system: genomic DNA damage in Chinese hamster ovary (CHO) cell line AS52, clone 11-4-8; assay: Single cell gel electrophoresis; assay type: cell-based; settings: CHO cells, 4 h; for GTI (±SE), genotoxicity index: mean bootstrap value, calculated as (50%TDNA)^−1(10^3)
How it was run: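 CHO AS52 clone 11-4-8 cells (Ham's F12, 5% FBS, 37 °C, 5% CO2) exposed to test compound, then run in microplate comet assay. %Tail DNA scored only over concentrations with viability >70%. Microgel means were averaged per concentration and tested by one-way ANOVA with Holm-Sidak versus control (P ≤ 0.05). 50% Tail DNA concentration came from regression. Bootstrap replicates gave GTI values (1/M).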

[3] = CHO cell chronic cytotoxicity assay; assay type: cell-based, Chinese hamster; settings: Chinese hamster, CHO cells, line AS52, clone 11-4-8

SMILES	CTI (±SE), cytotoxicity index [1] [M⁻¹]	GTI (±SE), genotoxicity index [2] [M⁻¹]	genotoxicity (result in words) ([2]; SCGE assay)	CC50 at 72 h [3] [µM]
O=CC(Cl)(Cl)Br [BDCAL, bromodichloroacetaldehyde]	51.1 ± 4.3	2.24 ± 0.05	–	–
O=CC(Cl)(Cl)Cl [TCAL, trichloroacetaldehyde]	0.94 ± 0.03	–	not genotoxic	–
O=CC(Br)Br [DBAL, dibromoacetaldehyde]	207.5 ± 2.1	9.11 ± 0.60	–	–
O=CC(Cl)(Br)Br [DBCAL, dibromochloroacetaldehyde]	200.2 ± 1.4	6.99 ± 0.28	–	–
O=CCI [IAL, iodoacetaldehyde]	170.4 ± 7.3	0.96 ± 0.03	–	–
O=CC(Cl)Br (stereo not shown) [BCAL, bromochloroacetaldehyde]	207.4 ± 11.0	1.61 ± 0.21	–	–
O=CC(Cl)Cl [DCAL, dichloroacetaldehyde]	35.7 ± 0.8	1.26 ± 0.03	–	–
O=CC(Br)(Br)Br [TBAL, tribromoacetaldehyde]	279.8 ± 4.8	3.00 ± 0.03	–	3.58
O=CCBr [BAL, bromoacetaldehyde]	64.6 ± 3.5	2.68 ± 0.11	–	–
